Legend:
[1] = target: T1, Prostaglandin G/H synthase 2 (Homo sapiens) (UniProt P35354); experiment: Inhibition of human COX2 at 30 uM pre-incubated for 10 mins before substrate addition by enzyme immunoassay
T1 sequence (whole entry): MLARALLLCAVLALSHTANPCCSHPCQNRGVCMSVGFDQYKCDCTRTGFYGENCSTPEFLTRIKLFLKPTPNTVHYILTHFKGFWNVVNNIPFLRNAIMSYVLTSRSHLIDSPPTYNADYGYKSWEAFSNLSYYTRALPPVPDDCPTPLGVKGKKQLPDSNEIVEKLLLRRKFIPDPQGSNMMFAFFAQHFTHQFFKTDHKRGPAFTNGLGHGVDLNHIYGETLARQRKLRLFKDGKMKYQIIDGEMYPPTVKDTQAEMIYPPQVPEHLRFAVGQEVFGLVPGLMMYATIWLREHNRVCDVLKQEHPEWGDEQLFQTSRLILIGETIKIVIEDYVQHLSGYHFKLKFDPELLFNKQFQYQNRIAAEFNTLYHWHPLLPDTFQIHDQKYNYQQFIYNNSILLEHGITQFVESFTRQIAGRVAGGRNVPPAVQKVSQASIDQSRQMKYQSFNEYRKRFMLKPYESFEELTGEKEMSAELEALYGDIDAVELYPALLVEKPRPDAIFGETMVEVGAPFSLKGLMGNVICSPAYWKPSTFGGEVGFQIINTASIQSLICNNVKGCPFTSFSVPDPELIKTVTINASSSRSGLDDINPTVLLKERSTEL
In short: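 Human COX-2 pre-incubated with inhibitor 10 min at 37 °C, then 5 μM arachidonic acid for 2 min at 37 °C. Reaction stopped with HCl, PGH2 reduced to PGF2α by SnCl2, and PGF2α quantified by competitive EIA with PG-acetylcholinesterase conjugate, absorbance 412 nm. Single test concentration 30 μM.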

[2] = target: T2, Prostaglandin G/H synthase 1 (Ovis aries, UniProt P05979); experiment: Inhibition of sheep COX1 pre-incubated for 5 mins before arachidonic acid substrate addition in presence of ethanol by peroxidase activity detection based oxygen electrode assay
T2 sequence (P05979 whole entry): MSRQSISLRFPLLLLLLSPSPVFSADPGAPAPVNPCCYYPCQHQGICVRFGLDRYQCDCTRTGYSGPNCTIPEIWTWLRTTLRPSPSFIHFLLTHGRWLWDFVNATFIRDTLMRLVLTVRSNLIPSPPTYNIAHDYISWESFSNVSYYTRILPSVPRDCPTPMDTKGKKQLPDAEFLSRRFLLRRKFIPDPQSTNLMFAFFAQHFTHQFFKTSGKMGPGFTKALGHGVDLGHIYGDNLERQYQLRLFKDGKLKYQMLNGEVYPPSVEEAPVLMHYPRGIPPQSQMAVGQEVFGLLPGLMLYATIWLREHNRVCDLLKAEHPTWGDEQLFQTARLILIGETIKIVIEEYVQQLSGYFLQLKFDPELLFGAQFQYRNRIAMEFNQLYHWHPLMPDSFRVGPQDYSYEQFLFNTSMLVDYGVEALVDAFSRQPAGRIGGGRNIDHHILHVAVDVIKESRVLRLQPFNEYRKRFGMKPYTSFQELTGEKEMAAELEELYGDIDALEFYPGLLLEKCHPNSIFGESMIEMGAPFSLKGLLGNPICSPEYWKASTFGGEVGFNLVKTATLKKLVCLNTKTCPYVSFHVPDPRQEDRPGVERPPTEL

[3] = target: T2, Prostaglandin G/H synthase 1; experiment: Inhibition of sheep COX1 pre-incubated for 5 mins before arachidonic acid substrate addition in presence of DMSO by peroxidase activity detection based oxygen electrode assay
[4] = target: T3, Prostaglandin G/H synthase 2 (Ovis aries, UniProt P79208); experiment: Inhibition of sheep COX2 pre-incubated for 5 mins before […] substrate addition by peroxidase activity detection based oxygen electrode assay
T3 sequence (P79208 whole entry): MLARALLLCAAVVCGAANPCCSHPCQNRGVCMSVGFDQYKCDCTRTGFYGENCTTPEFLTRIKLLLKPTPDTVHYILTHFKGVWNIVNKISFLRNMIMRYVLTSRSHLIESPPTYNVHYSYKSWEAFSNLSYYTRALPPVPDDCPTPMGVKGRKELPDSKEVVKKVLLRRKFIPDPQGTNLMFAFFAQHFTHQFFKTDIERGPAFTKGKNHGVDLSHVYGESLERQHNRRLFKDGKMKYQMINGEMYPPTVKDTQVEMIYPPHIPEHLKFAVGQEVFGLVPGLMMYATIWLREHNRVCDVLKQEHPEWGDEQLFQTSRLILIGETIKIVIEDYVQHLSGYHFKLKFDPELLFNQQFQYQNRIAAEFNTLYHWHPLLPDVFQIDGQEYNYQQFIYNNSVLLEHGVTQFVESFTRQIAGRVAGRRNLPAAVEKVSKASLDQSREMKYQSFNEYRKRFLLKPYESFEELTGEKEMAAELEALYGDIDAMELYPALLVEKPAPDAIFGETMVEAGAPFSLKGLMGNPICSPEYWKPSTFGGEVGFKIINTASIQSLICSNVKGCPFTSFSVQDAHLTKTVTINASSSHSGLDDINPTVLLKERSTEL

[5] = target: T2, Prostaglandin G/H synthase 1; experiment: Inhibition of ovine COX1 pre-incubated for 10 mins before arachidonic acid substrate addition by enzyme immunoassay
In short: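 Ovine COX-1 pre-incubated with inhibitor for 10 min at 37 °C, then 5 μM arachidonic acid for 2 min at 37 °C. Stopped with HCl; PGH2 reduced to PGF2α with SnCl2 and measured by competitive EIA (PG antibody, PG-acetylcholinesterase conjugate), absorbance at 412 nm.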

[6] = target: T4, Fatty-acid amide hydrolase 1 (Rattus norvegicus, UniProt P97612); experiment: Inhibition of FAAH in Sprague-Dawley rat cerebellum membranes pre-incubated for 10 mins before addition of [3H]AEA substrate in presence of ethyl alcohol by liquid scintillation counting; type: cell membranes, Membrane
T4 sequence (P97612 whole entry): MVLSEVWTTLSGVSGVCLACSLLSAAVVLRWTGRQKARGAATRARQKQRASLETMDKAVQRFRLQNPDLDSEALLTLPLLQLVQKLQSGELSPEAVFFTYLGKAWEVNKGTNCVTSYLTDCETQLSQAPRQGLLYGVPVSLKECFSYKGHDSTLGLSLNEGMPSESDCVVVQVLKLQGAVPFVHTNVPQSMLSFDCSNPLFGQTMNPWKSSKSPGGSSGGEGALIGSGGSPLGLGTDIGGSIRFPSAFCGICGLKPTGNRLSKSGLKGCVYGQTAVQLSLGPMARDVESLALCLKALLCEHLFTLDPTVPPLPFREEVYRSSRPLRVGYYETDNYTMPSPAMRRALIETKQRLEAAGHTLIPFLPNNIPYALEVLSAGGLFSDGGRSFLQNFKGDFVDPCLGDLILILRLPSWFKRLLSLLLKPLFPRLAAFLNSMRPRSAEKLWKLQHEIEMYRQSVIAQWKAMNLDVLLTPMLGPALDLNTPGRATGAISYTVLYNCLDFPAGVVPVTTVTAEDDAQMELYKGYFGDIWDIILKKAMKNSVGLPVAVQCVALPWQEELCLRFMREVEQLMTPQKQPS

[7] = target: T4, Fatty-acid amide hydrolase 1; experiment: Inhibition of FAAH in rat brain homogenates pre-incubated for 10 mins before addition of [3H]anandamide and [3H]AEA substrates for 30 mins by liquid scintillation counting; type: tissue-based; conditions: read-out: IC50
In short: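 Rat whole-brain homogenate (50 ug protein/sample) in 50 mM TRIS pH 7.4, 0.05 % fatty acid free BSA; inhibitor pre-incubated 10 min, then 1 uM unlabelled AEA plus 0.6 nM [3H]-AEA added for 30 min at 37°C. Stopped with cold 1:1 CHCl3/MeOH; aqueous phase counted.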

Q: For Cc1cccnc1NC(=O)C(C)c1ccc(CC(C)C)cc1 (configuration not stated), which inhibition [1] is on record?
A: Its inhibition is 30%.

Q: What about the IC50 [2] of the same compound?
A: The IC50 was 240 µM.

Q: What about the IC50 [3] of the same compound?
A: Its IC50 is 60 µM.

Q: And the IC50 [4]?
A: Its IC50 is 20 µM.

Q: What about the IC50 [5] of the same compound?
A: Its IC50 is 170 µM.

Q: What about the IC50 [6] of the same compound?
A: The IC50 was 0.5 µM.

Q: What about the IC50 [7] of the same compound?
A: Its IC50 is 66 µM.

— ChEMBL document CHEMBL2169800 (J Med Chem, 2012)
